Source: PubChem
Only some compounds are listed: those with a hit (about 2.2% of all), similar ones and a draw of the others.
HCT116 PTEN-null: suppresses growth of cells with PTEN deletion; AID 827; 140,000 tested, 1.2% active; HCT116 PTEN-null viability, CellTiter-Glo, 60 h; active compounds read low; viability, % at 10 µM;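 active means viability at or below a set limit, 4 SD under the median of all tested compounds, cut at about 3.7% in these data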;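 further: PTEN knockout HCT116 line with beta catenin targeted HCT116 as companion control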
SDO1 yeast rescue: restores growth of sdo1-depleted yeast | S. cerevisiae sdo1-depleted JHY4D growth rescue, OD600 30 h; active compounds read high; pdr5 snq2 efflux-pump mutant strain | 140,000 tested, 0.21% active | AID 817 | z-score at 10 µM;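 active means z-score above 3 at both the 24 hr and the 30 hr optical density reads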;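 further: z-score against mean and SD of all compound wells on the same plate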
Dynein transport: blocks dynein driven cargo transport along microtubules; 220,000 tested, 0.47% active; z-score, hits read low; 3617.4 mouse cells, GR-EGFP nuclear translocation imaging; test concentration mostly 20 µM; stimulated with dexamethasone, 1 µM; active compounds read low;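 active means plate z-score of nuclear minus cytoplasmic receptor signal below a set negative limit, without overly bright fluorescence or cell loss, cut at about -3.5 in these data, passing the limit was not always enough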;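 further: z-score of nuclear minus cytoplasmic ring GR-EGFP intensity difference per well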
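Also added – dexamethasone, 1.0 µM final · Buffer or medium – tet-free, stripped-serum medium · Schedule – induction 48 h, compound 1 h, agonist 30 min · Detection – formaldehyde fixation, Hoechst nuclear stain, 10x automated fluorescence imaging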
bCat KO growth: beta-catenin-lacking colon tumor cell growth suppression. 140,000 tested, 1.5% active. viability, % at 10 µM. HCT116 beta-catenin knockout viability, CellTiter-Glo, 60 h; active compounds read low;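 active means viability at or under a set limit, the compound median less 4 SD, cut at about 6% in these data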;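 further: 0% = Hyamine 1622 control at 20 µM and 100% = untreated cell control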
Autophagy mod: alters autophagy in cells | 190,000 tested, 0.98% active | MEF GFP-LC3 puncta imaging; test concentration mostly 10 µM | calls only at 10 µM (by protocol);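 active means percentage of spot-positive cells more than 3 SD above its plate mean, without a fluorescence outlier flag or 80% toxicity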;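 further: spot-positive cell cutoff set from DMSO-treated cells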
Active calls of the source: *.

How did CC1=Nc2ccccc2/C1=C/c1sc(=N)n(-c2nccs2)c1O do in these assays?
HCT116 PTEN-null: 2.3*; SDO1 yeast rescue: -0.2; Dynein transport: 3.58; bCat KO growth: 3.9*; Autophagy mod: active

How did Cc1cccc(OCCn2c(NC(=O)c3ccco3)nc3ccccc32)c1 do in these assays?
HCT116 PTEN-null: 10.8; SDO1 yeast rescue: -1.62; Dynein transport: -0.902; bCat KO growth: 19.2; Autophagy mod: active

How did Cc1ccccc1Nc1nnc(SCC(=O)NC(=O)Nc2ccc3c(c2)OCCO3)s1 do in these assays?
HCT116 PTEN-null: 19.6; SDO1 yeast rescue: -1.39; Dynein transport: 0.0284; bCat KO growth: 34.2; Autophagy mod: inactive

Results for N#CCN1CCN(CC(=O)Nc2ccc(OCc3ccccc3)cc2)CC1 ?
HCT116 PTEN-null: 92.0; SDO1 yeast rescue: -0.15; Dynein transport: 0.00377; bCat KO growth: 84.3; Autophagy mod: inactive

Results for CCn1cc(C(=O)O)c(=O)c2cc(F)c(N/N=C/c3ccccc3[N+](=O)[O-])cc21 ?
HCT116 PTEN-null: 4.6; SDO1 yeast rescue: -1.25; Dynein transport: 0.894; bCat KO growth: 4.1*; Autophagy mod: inactive

How did COC(=O)c1ccc(NC(=O)CCN2CCN(c3ccccc3)CC2)cc1 do in these assays?
HCT116 PTEN-null: 90.5; SDO1 yeast rescue: 0.19; Dynein transport: -0.88; bCat KO growth: 86.9; Autophagy mod: active

What do the screens show for `COc1ccccc1/C=N/NC(=S)NCc1ccco1`?
Dynein transport: 0.314

What do the screens show for `COc1ccc(C(=O)NNC2CC(=O)N(Cc3ccc(Cl)cc3)C2=O)cc1OC` (centres undefined)?
HCT116 PTEN-null: 90.7; SDO1 yeast rescue: 0.57; Dynein transport: 0.348; bCat KO growth: 90.0; Autophagy mod: inactive

Results for COc1ccc(C(CC(=O)c2ccc(O)cc2)S(=O)(=O)c2ccc(C)cc2)cc1 (centres undefined) ?
HCT116 PTEN-null: 6.9; SDO1 yeast rescue: -0.06; Dynein transport: 1.37; bCat KO growth: 6.0*; Autophagy mod: inactive

How did COc1ccc(NC(=O)C2=C(C)C(=O)OC23CCC(C)CC3)cc1Cl (centres undefined) do in these assays?
HCT116 PTEN-null: 74.8; SDO1 yeast rescue: -0.98; Dynein transport: -0.275; bCat KO growth: 81.2; Autophagy mod: inactive

How did Cc1ccccc1C(=O)Nc1cccc(NC(=O)c2ccc(-c3ccc(Br)cc3)o2)c1 do in these assays?
HCT116 PTEN-null: 5.2; SDO1 yeast rescue: -1.97; Dynein transport: -0.352; bCat KO growth: 3.7*; Autophagy mod: inactive

Results for CC(C)(C)NC(=O)CN(Cc1ccc(F)cc1)C(=O)Cn1nnc(-c2ccc(F)cc2)n1 ?
Dynein transport: -0.521; Autophagy mod: inactive

Results for O=C(/C=C/c1ccc(O)cc1)c1ccccc1 ?
Dynein transport: -1.02

What do the screens show for `COc1c2ccccc2c(OC)c2ccccc12`?
Dynein transport: 1.14; Autophagy mod: active

What do the screens show for `Cc1cc(C)c2c(N)c3cccc(C)c3nc2n1`?
HCT116 PTEN-null: 2.5*; SDO1 yeast rescue: 0.78; Dynein transport: 0.65; bCat KO growth: 2.5*; Autophagy mod: inactive

What do the screens show for `Cc1ccc(S(=O)(=O)C2C(=O)N(C)C3(C)CC2c2ccccc2O3)cc1C` (centres undefined)?
HCT116 PTEN-null: 101.8; SDO1 yeast rescue: -0.99; Dynein transport: -0.898; bCat KO growth: 88.9; Autophagy mod: inactive

What do the screens show for `Cc1cc(Br)ccc1NC(=O)CNC(=O)Cn1ncc(Cl)c(Cl)c1=O`?
Dynein transport: -1.1; Autophagy mod: inactive

Results for CSc1nc(C)c(CCO)c(=O)[nH]1 ?
Dynein transport: 0.0307; Autophagy mod: inactive

What do the screens show for `CN1CCc2c(sc3ncn4nc(-c5ccccc5O)nc4c23)C1`?
HCT116 PTEN-null: 0.7*; SDO1 yeast rescue: 2.23; Dynein transport: 0.571; bCat KO growth: 0.8*; Autophagy mod: inactive

What do the screens show for `O=C(Oc1c(CN2CCOCC2)cc(Cl)c2cccnc12)c1ccccc1Cl`?
Dynein transport: 0.152; Autophagy mod: inactive

What do the screens show for `CCOC(=O)c1c(NC(=O)CSc2nc3ccccc3o2)sc(C(C)=O)c1C`?
HCT116 PTEN-null: 66.7; SDO1 yeast rescue: -1.02; Dynein transport: -0.574; bCat KO growth: 77.3; Autophagy mod: inactive
